Reference: ChEMBL document CHEMBL1641521, “Design, synthesis and antimycobacterial activities of 1-methyl-2-alkenyl-4(1H)-quinolones” (Bioorg Med Chem, 2011)
≈ marks a conversion by molar mass, not a printed value.

Experiments:
[1] = Cytotoxicity against human MRC5 cells assessed as metabolic active cells at 30 uM after 72 hrs by XTT assay relative to control; format: ADME, cell-based; conditions: read-out: Activity
Procedure, shortened: (§1)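 MRC-5 human diploid embryonic lung cells seeded at 5 × 10^4 cells/well, grown 24 h, then exposed 72 h at 37 °C, 5% CO2 to compound. Ethanol stocks were diluted with buffer or water; 0.1% ethanol served as solvent control. XTT added, 4 h further, absorbance 490 nm minus 655 nm reference. Viability given as % of solvent control; triplicate on two plates, n = 6, mean ± SEM.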

[2] = Cytotoxicity against human MRC5 cells assessed as metabolic active cells at 100 uM after 72 hrs by XTT assay relative to control; format: ADME, cell-based; conditions: read-out: Activity; procedure, shortened: as §1
[3] = test system: Mycolicibacterium smegmatis; test: Antimycobacterial activity against Mycobacterium smegmatis ATCC 19420 after 72 hrs by broth microtiter dilution method; format: functional; conditions: ATCC 19420, 72 h
Procedure, shortened: (§2)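 Twofold serial dilution in cation-adjusted Mueller–Hinton broth, final 128–0.25 mg/L, compounds first dissolved in DMSO. Strains grown on Columbia blood agar with 7% defibrinated horse blood; inoculum 5 x 10^5 cfu/mL from 0.5 McFarland suspension in 0.9% NaCl. Three runs in duplicate.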

[4] = Selectivity index, ratio of IC50 for human MRC5 cells to MIC for Mycobacterium smegmatis ATCC 19420; format: functional
[5] = test system: Mycolicibacterium fortuitum; test: Antimycobacterial activity against Mycobacterium fortuitum ATCC 6841 after 72 hrs by broth microtiter dilution method; format: functional; conditions: ATCC 6841, 72 h; procedure, shortened: as §2
Mycolicibacterium phlei = test: Antimycobacterial activity against Mycobacterium phlei ATCC 19249 after 72 hrs by broth microtiter dilution method; format: functional; conditions: ATCC 19249, 72 h; procedure, shortened: as §2

Row | SMILES | viability at 72 h, 30 µM [1] [%] | viability at 72 h, 100 µM [2] [%] | MIC [3] [µM] | Selectivity Index [4] | MIC [5] [µg/mL] | MIC (Mycolicibacterium phlei) [µg/mL]
1 | CCCCCCCC/C=C\CCCc1cc(=O)c2ccccc2n1C | 76.3 | 32 | 5.9 (≈ 2 µg/mL) |  |  | 
2 | CC/C=C\CCCCCCCCCc1cc(=O)c2ccccc2n1C | 95.3 | 95.4 | 5.9 (≈ 2 µg/mL) | > 20 |  | 
3 | CCCCCCCCC/C=C\CCCCc1cc(=O)c2ccccc2n1C | 46.6 | 0.8 | 2.7 (≈ 0.992 µg/mL) |  |  | 
4 | CCCC/C=C\CCCCc1cc(=O)c2ccccc2n1C | 96.8 | 83.5 | 26.9 (≈ 8 µg/mL) |  | 8 (≈ 26.9 µM) | 8 (≈ 26.9 µM)
5 | CCCCCCCCCC/C=C\CCc1cc(=O)c2ccccc2n1C | 55.1 | 4.9 | 2.8 (≈ 0.99 µg/mL) |  | 1 (≈ 2.83 µM) | 1 (≈ 2.83 µM)
6 | CCCCCCCC/C=C\CCc1cc(=O)c2ccccc2n1C | 88.3 | 85.6 | 6.2 (≈ 2.02 µg/mL) | > 20 |  | 
7 | CCCCC/C=C\CCCCc1cc(=O)c2ccccc2n1C | 94.9 | 88.5 | 12.9 (≈ 4.02 µg/mL) |  |  | 
8 | CCCCCC/C=C\CCc1cc(=O)c2ccccc2n1C | 73.8 | 47.9 | 53.9 (≈ 16 µg/mL) |  |  | 
9 | CCCCCC/C=C\CCCCc1cc(=O)c2ccccc2n1C | 94.7 | 81.2 | 3.1 (≈ 1.01 µg/mL) | > 20 |  | 
10 | CCCCCCCCC/C=C\CCc1cc(=O)c2ccccc2n1C | 89.7 | 82.1 | 5.9 (≈ 2 µg/mL) | > 20 |  | 
11 | CCCCCCCC/C=C\CCCCCCCCc1cc(=O)c2ccccc2n1C | 84.4 | 25.5 | 39.1 (≈ 16 µg/mL) |  |  | 
12 | CCCCCCCCC/C=C\CCCCCCCCc1cc(=O)c2ccccc2n1C | 95.9 | 19.9 | 151 (≈ 64.1 µg/mL) |  |  | 
13 | CCCCCCCCCC/C=C\CCCCCCCCc1cc(=O)c2ccccc2n1C | 98.9 | 91.5 | 293 (≈ 128 µg/mL) |  |  | 
14 | CCCCCCCC/C=C\CCCCCCCc1cc(=O)c2ccccc2n1C | 53.4 | 0.4 | 20.3 (≈ 8.03 µg/mL) |  |  | 
15 | CCCCC/C=C\C/C=C\CCCCCCCc1cc(=O)c2ccccc2n1C | 44.2 | 0.4 | 5.1 (≈ 2.01 µg/mL) |  | 4 (≈ 10.2 µM) | 8 (≈ 20.3 µM)
16 | CCCCCCCCCCCCCc1cc(=O)c2ccccc2n1C | 102 | 69.6 | 188 (≈ 64.1 µg/mL) |  |  | 
17 | CCCCCCCCCCCCCCCc1cc(=O)c2ccccc2n1C | 79.8 | 57.9 | 347 (≈ 128 µg/mL) |  |  | 
18 | CCCCCCCCCCCCCCCCCc1cc(=O)c2ccccc2n1C | 100 | 95.2 | > 322 |  |  | 
19 | CCCCCC/C=C/c1cc(=O)c2ccccc2n1C | 96.8 | 76.5 | 14.9 (≈ 4.01 µg/mL) |  |  | 
20 | CCCCC/C=C/c1cc(=O)c2ccccc2n1C | 86.2 | 77.2 | 62.7 (≈ 16 µg/mL) |  |  | 
21 | CCCCCCCCCC/C=C/C=C/c1cc(=O)c2ccccc2n1C | 73.8 | 32.5 | 182 (≈ 64.1 µg/mL) |  |  | 
22 | CCCCCCCCCCC/C=C/C=C/c1cc(=O)c2ccccc2n1C | 50.7 | 18.5 | 10.9 (≈ 3.98 µg/mL) |  | 2 (≈ 5.47 µM) | 4 (≈ 10.9 µM)
23 | CC[C@@H](CO)NCCN[C@@H](CC)CO [ETHAMBUTOL] |  |  |  |  | 8 (≈ 39.2 µM) | 4 (≈ 19.6 µM)
24 | CCCCC/C=C\CCCCCCc1cc(=O)c2ccccc2n1C [EVOCARPINE] | 94 | 87.6 | 5.9 (≈ 2 µg/mL) |  | 2 (≈ 5.89 µM) | 2 (≈ 5.89 µM)
25 | NNC(=O)c1ccncc1 [ISONIAZID] |  |  |  |  | 1 (≈ 7.29 µM) | 4 (≈ 29.2 µM)
